{"source": "paper PMC9337217", "about": "(Pharmacology Research & Perspectives, 2022)", "key": {"human NK1 receptor [1]": {"molecular_target": "T1, human NK1 receptor (Homo sapiens, UniProt P25103)", "T1 sequence (P25103 whole entry)": "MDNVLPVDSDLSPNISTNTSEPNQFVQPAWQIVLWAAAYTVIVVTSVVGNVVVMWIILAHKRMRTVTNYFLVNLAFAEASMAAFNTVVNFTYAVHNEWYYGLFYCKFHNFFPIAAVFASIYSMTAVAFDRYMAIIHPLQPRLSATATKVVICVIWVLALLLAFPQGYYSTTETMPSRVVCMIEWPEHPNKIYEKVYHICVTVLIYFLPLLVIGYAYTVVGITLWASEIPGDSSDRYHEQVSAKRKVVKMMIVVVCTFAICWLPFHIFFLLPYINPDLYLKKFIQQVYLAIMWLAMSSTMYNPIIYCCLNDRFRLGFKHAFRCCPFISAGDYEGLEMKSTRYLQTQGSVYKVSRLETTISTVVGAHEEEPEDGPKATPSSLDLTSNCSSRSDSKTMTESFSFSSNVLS", "test": "NK1R antagonist block of SP‐induced Ca2+ mobilization in HEK‐NK1R cells", "type": "cell-based", "conditions": "antagonist 100 nM, 2 min pre‐incubation; n = 5", "outline": "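HEK-293 cells stably expressing human NK1R, grown in IMDM/10% FBS with hygromycin. Loaded with 4 μM Fura-2 AM (60–90 min, 37°C), 100 000 cells/well. After a 30-s baseline, antagonist or DMSO vehicle is added for 2 min, then the stimulus. Ratiometric Ca2+ (340/380 nm) is read over 4 min at 37°C. Paired t-test.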"}, "LAD2 human mast cells [2]": {"test_system": "LAD2 human mast cells", "conditions": "cited from earlier work"}, "LAD2 human mast cells [3]": {"test_system": "LAD2 human mast cells", "conditions": "cited from earlier work", "remark": "listed apart in the source"}, "LAD2 human mast cells [4]": {"test_system": "LAD2 human mast cells", "test": "LAD2 cell degranulation", "type": "cell-based", "conditions": "β‐hexosaminidase release", "outline": "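IgE-sensitized LAD2 cells (wild-type or MRGPRX2-knockdown) in HANKS buffer pH 7.4, 35 000 cells/well, exposed to a concentration range for 30 min at 37°C. Supernatant is incubated with 4 mM p-NAG (pH 4.5) for 90 min at 37°C, quenched with glycine pH 10.7, and read at 405 nm. Release is expressed as % of Triton X-100 (0.1%) lysate total, minus spontaneous release.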"}, "LAD2 human mast cells [5]": {"test_system": "LAD2 human mast cells", "test": "Ca2+ mobilization in LAD2 cells", "type": "cell-based", "conditions": "Fura‐2", "outline": "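IgE-sensitized LAD2 cells (JW8 conditioned medium, 48 h), wild-type or MRGPRX2-knockdown, washed in HANKS buffer with 1 mM probenecid. Loaded with 2 μM Fura-2 AM for 60–90 min at 37°C, then plated at 60 000 cells/well. Test compound is injected after a 30-s baseline and the 340/380 nm ratio (510 nm emission) is recorded for 6 min at 37°C. Peak ratios are taken across a concentration range.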"}, "LAD2 human mast cells [6]": {"test_system": "LAD2 human mast cells", "test": "CCL2 release by LAD2 mast cells", "type": "cell-based", "conditions": "24 h"}, "human NK1 receptor [7]": {"molecular_target": "T1, human NK1 receptor", "test": "Ca2+ mobilization in HEK‐NK1R cells", "type": "cell-based", "conditions": "even at high concentrations"}, "MRGPRX2": {"molecular_target": "T2, MRGPRX2 (Homo sapiens, UniProt Q96LB1)", "T2 sequence (Q96LB1 1-330)": "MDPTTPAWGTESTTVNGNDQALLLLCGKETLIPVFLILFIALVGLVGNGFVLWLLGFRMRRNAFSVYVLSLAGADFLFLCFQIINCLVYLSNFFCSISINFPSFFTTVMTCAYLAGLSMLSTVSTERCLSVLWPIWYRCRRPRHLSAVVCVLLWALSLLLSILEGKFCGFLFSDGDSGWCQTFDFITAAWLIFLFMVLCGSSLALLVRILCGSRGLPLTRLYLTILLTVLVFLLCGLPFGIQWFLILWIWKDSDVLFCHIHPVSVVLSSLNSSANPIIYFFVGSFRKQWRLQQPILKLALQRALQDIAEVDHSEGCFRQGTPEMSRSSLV", "test": "Antagonism of SP activation of MRGPRX2", "type": "cell-based", "conditions": "pilot studies, results not shown"}}, "note": "No end group written: not given here."}
{"compound": "COc1ccc(-n2nnnc2C(F)(F)F)cc1CN[C@H]1CCCN[C@H]1c1ccccc1", "note": "[GR205171, vofopitant]", "values": [{"measurement": "effect of antagonist pretreatment on SP responses in HEK‐NK1R cells", "setting": "human NK1 receptor [1]", "value": "effectively blocked SP responses"}]}
{"compound": "C=CC[N+]1([C@H]2C[C@H]3[C@@H]4CC[C@H]5C[C@H](O)[C@@H](N6CCOCC6)C[C@]5(C)[C@H]4CC[C@]3(C)[C@H]2OC(C)=O)CCCC1", "note": "[rocuronium]", "values": [{"measurement": "degranulation in LAD2 cells, in words", "setting": "LAD2 human mast cells [2]", "value": "without triggering concomitant degranulation"}, {"measurement": "Ca^2+ mobilization in LAD2 cells, in words", "setting": "LAD2 human mast cells [3]", "value": "shows a mobilization of Ca^2+"}]}
{"compound": "SP(1–7)‐COOH: C‐terminally truncated in vivo metabolite of SP, residues 1–7, free acid (RPKPQQF-OH; UniProt P20366 58-64, looked up, fragment)", "values": [{"measurement": "LAD2 degranulation, in words", "setting": "LAD2 human mast cells [4]", "value": "failed to produce cellular activation"}, {"measurement": "LAD2 Ca^2+ mobilization, in words", "setting": "LAD2 human mast cells [5]", "value": "failed to produce cellular activation"}, {"measurement": "CCL2 cytokine release from LAD2 cells, in words", "setting": "LAD2 human mast cells [6]", "value": "minimal and comparable to spontaneous release"}, {"measurement": "activation of NK1R (Ca^2+ mobilization), in words", "setting": "human NK1 receptor [7]", "value": "failed to induce significant activation"}, {"measurement": "antagonism of SP activation of MRGPRX2", "setting": "MRGPRX2", "value": "not been able to demonstrate any antagonism"}]}
